Source: ChEMBL document CHEMBL1124239, “Decomposition of N-(2-chloroethyl)-N-nitrosocarbamoyl amino acid amides” (J Med Chem, 1988)

How the values were obtained:
[1] = system: Mus musculus; assay: Increase in life span was tested after administration of single ip dose at 40 mg/kg (0.16 mmol/kg) in L1210 leukemia mice; Toxic; assay type: toxicity, organism-based; set-up: dose 40 mg/kg, route intraperitoneal; settings: in vivo
Outline: (§1)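 L1210 leukemia-bearing mice got a single ip dose on the first day after transplantation. Read-out was median survival in days, treated (T) versus control (C). %ILS = (T − C)/C × 100. Doses are given in both mg/kg and mmol/kg; "tox" marks doses that were toxic.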

[2] = Rate constant at a concentration of 2.54M*10e-3 was determined; assay type: ADME
Outline: (§2)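 Decomposition was followed in aqueous solution. Rate constants and half-lives were calculated assuming apparent first-order kinetics.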

[3] = system: Mus musculus; assay: Increase in life span was tested after administration of single maximal effective ip dose at 20 mg/kg (0.08 mmol/kg) in L1210 leukemia mice; assay type: functional; settings: route intraperitoneal; outline: as §1
[4] = Half-life evaluated in 0.1 M phosphate buffer, 37 degree Centigrade.; assay type: ADME; outline: as §2
[5] = system: Mus musculus; assay: Increase in life span was tested after administration of single maximal effective ip dose at 20 mg/kg (0.11 mmol/kg) in L1210 leukemia in mice; assay type: functional; settings: route intraperitoneal; outline: as §1
[6] = system: Mus musculus; assay: Increase in life span was tested after administration of single ip dose at 38 mg/kg (0.21 mmol/kg) in L1210 leukemia in mice; Toxic; assay type: toxicity, organism-based; set-up: dose 38 mg/kg, route intraperitoneal; settings: in vivo; outline: as §1
[7] = system: Mus musculus; assay: Increase in life span was tested after administration of single maximal effective ip dose at 100 mg/kg (0.4 mmol/kg) in L1210 leukemia in mice; assay type: functional; settings: route intraperitoneal; outline: as §1
[8] = system: Mus musculus; assay: Increase in life span was tested after administration of single ip dose at 200 mg/kg (0.8 mmol/kg) in L1210 leukemia in mice; Toxic; assay type: toxicity, organism-based; set-up: dose 200 mg/kg, route intraperitoneal; settings: in vivo; outline: as §1

Compound	ILS [1]	k [2]	ILS at 20 mg/kg [3]	half-life [4]	ILS at 20 mg/kg [5]	ILS [6]	ILS at 100 mg/kg [7]	ILS [8]
CC(C)C(NC(=O)N(CCCl)N=O)C(N)=O (stereo not given)	Toxic	0.0452 min⁻¹	212%	0.258 h	–	–	–	–
O=NN(CCCl)C(=O)NCCCl [CARMUSTINE]	–	–	–	–	115%	Toxic	–	–
NC(=O)C1CCCN1C(=O)N(CCCl)N=O (stereo not given)	–	0.00274 min⁻¹	–	4.26 h	–	–	420%	Toxic
